Experimental data of several laboratories.
Target: Phosphatidylinositol 4,5-bisphosphate 3-kinase catalytic subunit gamma isoform (PIK3CG, Homo sapiens, UniProt P48736)

Structure (SMILES)	observed	action	technique	concentration	quantity	value
C[C@@H]1CN(c2cc(-c3nn(C)c4ccc(OC5(C)CC5)cc34)ncn2)C[C@H](C)O1	cell-free assay	–	competition with immobilised ligand	1 µM	remaining binding	100%
C=CC(=O)Nc1cc(Nc2nccc(Nc3cc(Cl)c(F)cc3C(C)(C)O)n2)c(OC)cc1N1CC[C@@H](N(C)C)C1	enzyme activity	inhibitor	–	1 µM	inhibition	11%
CS(=O)(=O)c1cc(C2(NC(=O)c3cncc4c3cnn4-c3ccc(F)cc3)CC2)ccn1	cell-free assay	–	competition with immobilised ligand	1 µM	remaining binding	82%
CCCS(=O)(=O)Nc1ccc(F)c(C(=O)c2c[nH]c3ncc(-c4ccc(Cl)cc4)cc23)c1F	enzyme activity	inhibitor	–	1 µM	inhibition	< 10%
Nc1ncnc2occ(-c3ccc(NC(=O)Nc4cc(C(F)(F)F)ccc4F)cc3)c12	cell-free assay	inhibitor	–	20 µM	remaining signal	54%
Cc1c(NC(=O)c2cc(C(N)=O)nc3cc(F)ccc23)c(C(F)(F)F)nn1Cc1ccc(C#N)cc1	cell-free assay	–	competition with immobilised ligand	1 µM	remaining binding	80%
Cc1cc(NC(=O)c2cccc3cc(-c4cccc5[nH]nc(N)c45)ccc23)ccc1F	enzyme activity	inhibitor	–	0.1 µM	activity vs control	97%
CS(=O)(=O)Nc1cccc(-c2csc(NC(=O)CSc3nc4nccnc4c(=O)n3CCc3ccccc3)n2)c1	enzyme activity	inhibitor	–	10 µM	inhibition	20%
CC1=C(C#N)[C@@H](c2ccc3[nH]nc(C)c3c2)C(C#N)=C(c2ccc(Cl)cc2)N1	cell-free assay	–	competition with immobilised ligand	1 µM	remaining binding	100%
COc1cc(-c2cc(-c3ccc(N4CCNCC4)cc3)cnc2C)cc(OC)c1OC	enzyme activity	inhibitor	–	0.1 µM	inhibition	14%
O=C(CSc1nc2nccnc2c(=O)n1CCc1ccccc1)Nc1nccs1	enzyme activity	inhibitor	–	10 µM	inhibition	9%
COc1cc(Cl)c(C(=O)N[C@@H](CN[C@H]2CC[C@@H](N)CC2)Cc2ccc(C#N)cc2)cc1-c1ccc(CN[C@H](C)c2ccc(C)cc2)o1	enzyme activity	inhibitor	–	1 µM	remaining activity	102%
